Screening data: PubChem BioAssay, several laboratories
p-CIP stab down = compounds decreasing mouse p/CIP protein stability; Q05BA5; F442A p/CIP-EGFP cells, EGFP fluorescence, 16 h; decrease of EGFP signal, % at 10 µM; hit rate 0.01% among 290,000; AID 1984;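 active = EGFP signal decrease of at least 30% at 10 µM or well 3 SD below plate mean, unless failing retest; inactive = the rest, including hits failing retest or dose response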
ABCB6 inh 2 = human ABCB6 transporter inhibition; K562-ABCB6 porphyrin accumulation, flow cytometry, 1 h; hits give low values; fluorescence ratio to DMSO, % at 10 µM; hit rate 0.19% among 360,000;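 active = fluorescence ratio to DMSO below 75%, the collection mean minus 3 SD; inconclusive = too few cells collected in the well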;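 also: signal is porphyrin accumulated inside mitochondria; 100% equals median channel fluorescence of DMSO control wells; lower ratio means ABCB6 inhibition with less porphyrin fluorescence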
Target sequence (Q9NP58 whole entry, looked up): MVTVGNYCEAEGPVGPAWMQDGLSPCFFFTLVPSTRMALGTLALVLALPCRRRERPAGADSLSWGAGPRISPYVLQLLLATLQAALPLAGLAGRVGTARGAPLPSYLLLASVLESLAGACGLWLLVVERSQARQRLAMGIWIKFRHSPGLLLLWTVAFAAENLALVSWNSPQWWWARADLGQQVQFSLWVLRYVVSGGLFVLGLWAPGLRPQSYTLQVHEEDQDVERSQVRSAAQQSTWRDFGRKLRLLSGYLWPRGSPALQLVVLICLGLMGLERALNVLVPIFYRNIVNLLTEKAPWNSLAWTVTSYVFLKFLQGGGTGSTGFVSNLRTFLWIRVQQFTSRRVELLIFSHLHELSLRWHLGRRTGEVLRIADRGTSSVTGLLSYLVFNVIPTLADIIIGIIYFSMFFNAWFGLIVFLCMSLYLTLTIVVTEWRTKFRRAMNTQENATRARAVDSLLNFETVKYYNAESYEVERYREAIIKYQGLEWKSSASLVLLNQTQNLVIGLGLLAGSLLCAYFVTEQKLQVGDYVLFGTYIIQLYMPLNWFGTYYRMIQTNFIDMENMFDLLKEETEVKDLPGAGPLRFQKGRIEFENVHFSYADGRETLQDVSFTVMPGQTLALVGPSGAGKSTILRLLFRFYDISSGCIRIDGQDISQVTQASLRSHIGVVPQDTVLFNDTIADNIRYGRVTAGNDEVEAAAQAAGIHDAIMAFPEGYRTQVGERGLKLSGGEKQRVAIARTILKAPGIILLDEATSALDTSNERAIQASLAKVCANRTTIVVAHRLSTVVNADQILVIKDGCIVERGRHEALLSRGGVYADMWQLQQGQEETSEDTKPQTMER
Cl transport mod = modulates chloride dependent transport by human KCC2; KCC2 cells, thallium flux FluoZin-2 fluorescence; Q9H2X9; B-score of Tl+ flux slope (higher = more flux/activation; lower = inhibition) at 10 µM; hit rate 2.2% among 190,000; AID 1456;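 active = thallium flux slope and its plate-corrected score both differing from the plate sample mean at a set confidence after two filtering rounds, in either direction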;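 also: slope of fluorescence scaled to starting intensity during 10 to 20 s after thallium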
Dynein cargo inh = dynein cargo transport inhibition; AID 1381; hit rate 0.47% among 220,000; z-score, hits read low; 3617.4 mouse cells, GR-EGFP nuclear translocation imaging; test concentration mostly 20 µM; stimulated with dexamethasone, 1 µM; hits give low values;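 active = plate z-score of nuclear minus cytoplasmic receptor signal below a set negative limit, without overly bright fluorescence or cell loss, cut at about -3.5 in these data, passing the limit was not always enough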;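 also: z-score of nuclear minus cytoplasmic ring GR-EGFP intensity difference per well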
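medium = tetracycline-free induction medium containing charcoal-stripped FBS | also added = 1.0 µM final dexamethasone stimulus | schedule = 48 h induction, 1 h compound, 30 min dex at 37 °C | technique = fixed, Hoechst-stained cells imaged at 10x for EGFP | measure = GR-EGFP nuclear translocation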
V-ATPase pH = alters yeast V-ATPase proton transport | S. cerevisiae, pHLuorin cytosolic pH fluorescence | response, % at 10 µM | hit rate 0.37% among 350,000; in the data active = response mostly above about 7.3%, no sharp cut-off; inactive = mostly below about 5.4%; also: actives read high
KCC2 secondary = confirmation of human KCC2 transport modulators | shares compounds with Cl transport mod | HEK293-KCC2, thallium flux, FluoZin2 fluorescence; hits give high values | normalised thallium flux (F/F0 slope) at 10 µM | hit rate 15% among 3,700;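 active = thallium flux slope above the same plate's solvent-only control mean plus 3 SD; inconclusive = the two replicate wells disagree; inactive = no significant difference from solvent-only control wells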
KCC2 bumet counter = thallium flux despite bumetanide block in KCC2 cells, secondary assay 3; shares compounds with Cl transport mod; HEK293-KCC2 + bumetanide/ouabain, thallium flux FluoZin2; hits give high values; normalized thallium flux at 10 µM; hit rate 49% among 3,700;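 active = thallium entry rate above the same plate's blocked-transporter control wells by more than 3 SD; inconclusive = the two repeat wells disagree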;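 also: raw slope of fluorescence over initial fluorescence between 10 and 20 s after thallium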
KCC2 sec2 = confirmation of human KCC2 transport modulators | shares compounds with Cl transport mod | HEK293-KCC2, thallium flux FluoZin2 fluorescence; actives lie on both sides; F/F0 rise rate, 10–20 s post-thallium | hit rate 23% among 3,700 | normalized thallium flux at 10 µM;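 active = thallium flux slope more than 3 SD above or below the plate's solvent-only control mean, mostly below; inconclusive = the two repeat wells disagreed; inactive = no significant shift from solvent-only controls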;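 also: raw slope with 0.1% DMSO as baseline and bumetanide as block control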
HEK293 Tl flux = acts in parental HEK cells, KCC2 counter-screen; thallium flux rate (normalised fluorescence) at 10 µM; hit rate 46% among 3,700; AID 1716; HEK293 parental cells, thallium flux FluoZin2, ouabain; baseline-ratio fluorescence slope, 10–20 s after thallium; shares compounds with Cl transport mod;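 active = thallium flux rate significantly above the same plate's solvent-only control wells, beyond their mean plus 3 SD; inconclusive = the two replicate wells gave conflicting results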
KCC2 ouabain = KCC2 (human) modulation, ouabain retest. shares compounds with Cl transport mod. HEK293-KCC2, thallium flux FluoZin2 fluorescence; bidirectional: low = inhibitor, high = activator. raw Tl+ flux slope (below DMSO = inhibition, above = activation) at 10 µM. hit rate 48% among 3,700. AID 1717;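 active = thallium flux slope beyond 3 SD from same-plate DMSO control mean in most replicates, usually higher, sometimes lower; inconclusive = repeat tests gave conflicting results; inactive = no significant difference from controls in most replicates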;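 also: slope of initial-normalized fluorescence between seconds 10 and 20 after thallium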
HEK293 Tl flux2 = parental HEK flux effect, counter-screen 2 | thallium flux slope at 10 µM | shares compounds with Cl transport mod | hit rate 33% among 3,700 | HEK293 parental, thallium flux FluoZin-2 fluorescence slope | AID 1718;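 active = thallium flux slope above the same plate's solvent-control mean plus 3 SD in both duplicate wells; inconclusive = duplicate wells that disagreed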;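 also: run without ouabain in cells lacking the KCC2 cotransporter; slope of fluorescence scaled to its starting value between 10 and 20 s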
* marks the source's active call; other numbers are inactive results; ? = inconclusive; . = not tested or not shown. Shown is part of a subset that was picked to be rich in hits.

SMILES	p-CIP stab down	ABCB6 inh 2	Cl transport mod	Dynein cargo inh	V-ATPase pH	KCC2 secondary	KCC2 bumet counter	KCC2 sec2	HEK293 Tl flux	KCC2 ouabain	HEK293 Tl flux2
COc1ccc(CC(=O)NC2=NCCS2)cc1	0.3	94.0	0.0206	0.409	1.3	.	.	.	.	.	.
CC1(C)Cc2nc(Cl)c(C(N)=O)cc2CO1	-12.3	104.0	-0.104	1.17	0.5	.	.	.	.	.	.
CSc1nc(C)cc(Oc2ccc(OCCOc3ccccc3)nn2)n1	4.9	98.0	-5.9*	-0.821	-1.6	0.00805	0.00571	0.0295	0.00645	0.0161*	0.00981
COCCNC(=S)N/N=C(\C)c1ccc2cc(OC)ccc2c1	3.2	100.0	10.5*	1.35	3.4	0.00756	0.0353*	0.0331	0.0143*	0.0323*	0.0106
Cc1ccc(C)c(/C=C/C(=O)c2ccccc(=O)c2O)c1	-1.2	98.0	40.4*	0.405	-3.9	0.00614	0.067*	0.0607*	0.0623*	0.0618*	0.0513*
Cc1ccc(-c2n[nH]c(=S)n2/N=C/C=C\c2ccccc2[N+](=O)[O-])cc1	-2.9	97.0	7.65*	0.421	-4.1	0.0075	0.00915*	0.0331	0.0108*	?	0.0142*
N#Cc1c(-c2ccccc2)nc(SCc2nc(N)nc(N3CCCCC3)n2)[nH]c1=O	-9.2	95.0	-2.75*	0.737	-0.5	?	0.00458	0.0248*	0.00588*	0.0124*	?
CCN(CC)CCn1c2c(c(SCC(=O)Nc3ccc(F)c(F)c3)nc1=O)CCC2	.	98.0	.	.	10.7	.	.	.	.	.	.
O=C(Nc1nc2ccc([N+](=O)[O-])cc2s1)C1CCCO1 (stereo not given)	8.1	92.0	.	0.293	-3.0	.	.	.	.	.	.
CCc1nnc(NC(=O)CSc2nnc(COc3ccccc3C)o2)s1	12.9	98.0	.	0.513	-0.7	0.00581	?	0.0251*	?	0.0156*	0.0106
Cc1cc(C)n2c(Br)c(CSc3nc4ccccc4s3)nc2n1	5.9	101.0	-3.66*	0.349	0.5	0.00693	0.00511	0.0268*	0.00613*	0.0156*	0.00956
Cc1ccc(S(=O)(=O)c2nc(C)oc2NCc2ccccc2)cc1	-3.9	.	.	2.06	.	0.00599	0.00553	0.0333	0.0076	?	0.0112
Cc1cccc(C)c1Nc1nnc(SCC(=O)NC(=O)c2cccn2C)s1	3.4	98.0	-4.7*	-0.686	4.9	0.00709	0.00477	0.0277	0.0047*	0.0139*	0.00822
O=C(Cn1cnc2c(nnn2Cc2ccc(F)cc2)c1=O)N1CCN(c2ccccc2)CC1	-4.0	102.0	.	-0.446	-2.4	0.00683	0.00436	0.0237*	0.00758	?	0.0109
Cc1ccccc1-n1c(=S)[nH]c2nc3c(cc2c1=O)CCCC3	-20.4	102.0	25*	-0.681	1.1	0.0255*	0.0689*	0.0454*	0.0462*	0.0434*	0.035*
CCc1nc2c(OCc3ccc(F)cc3)cccn2c1N(C)C(=O)COc1ccccc1	.	95.0	.	.	.	.	.	.	.	.	.
CCNC(=S)N/N=C(\C)c1ccc2ccccc2c1OC(F)F	-7.0	101.0	7.69*	0.384	3.0	0.0121*	0.0625*	0.0371	0.0218*	0.0456*	0.0149*
C=CCn1c(-c2cc3cccc(OC)c3o2)n[nH]c1=S	18.0	98.0	3.71*	1.12	4.7	0.00507	0.0142*	0.0316	0.0126*	?	0.0158*
CC(NC(=O)COC(=O)CN1C(=O)C2CCCCC2C1=O)c1ccccc1 (stereo not given)	.	97.0	.	.	4.0	.	.	.	.	.	.
CC(/C=C/c1ccccc1)=N/NC(=O)c1cccc(Br)c1	-20.2	97.0	10.5*	0.11	4.4	0.0112	0.0368*	0.0304	0.0371*	0.0299*	0.0136*
O=C(NC1CCCC1)c1sc(=S)n2c1[nH]c(=O)c1ccccc12	-11.2	90.0	23.8*	0.246	1.6	0.0155*	0.0522*	0.0301	0.0243*	0.0451*	0.0136*
CCCN(Cc1cc2cc(C)ccc2[nH]c1=O)C(=O)c1cccc([N+](=O)[O-])c1	2.1	101.0	0.0884	0.11	6.7	.	.	.	.	.	.
CN(C(=O)COC(=O)c1ccccc1OCc1ccc(Cl)cc1)c1c(N)n(Cc2ccccc2)c(=O)[nH]c1=O	.	97.0	.	.	3.7	.	.	.	.	.	.
Cc1ccc(C2N(c3ccccc3)C(=S)N3CCCN23)cc1 (stereo not given)	-3.2	95.0	.	0.00707	-0.5	0.00832	0.00491	0.0343	0.00374	0.0204	0.0113
Cc1ccc(NC(=O)CN(C)C(=O)c2cc(C)on2)cc1	.	98.0	.	.	0.4	.	.	.	.	.	.
SMILES	p-CIP stab down	ABCB6 inh 2	Cl transport mod	Dynein cargo inh	V-ATPase pH	KCC2 secondary	KCC2 bumet counter	KCC2 sec2	HEK293 Tl flux	KCC2 ouabain	HEK293 Tl flux2
COc1ccc(NC2CCCN(C(=O)c3ccc4[nH]c(C)c(C)c4c3)C2)cc1OC (stereo not given)	-10.5	98.0	.	.	-3.0	.	.	.	.	.	.
COC(=O)N/N=C/c1c(C)cc(C)cc1C	-9.0	97.0	-5.31*	-0.13	-2.1	0.0103	0.00583	0.0325	0.00754	0.0236	0.0109
CSc1nnc(C)c(/C=C/Nc2ccc(F)cc2F)n1	-9.7	102.0	-0.011	0.368	-3.2	.	.	.	.	.	.
COCc1nnc(NC(=O)C2CC(=O)N(C3CCCC3)C2)s1 (stereo not given)	-6.5	96.0	.	.	-1.6	.	.	.	.	.	.
S=c1[nH]nc(-c2ccco2)n1/N=C/c1ccc(Cl)cc1	8.2	98.0	4.11*	-0.838	0.4	0.0148*	0.146*	0.0315	0.0534*	0.0737*	0.0131*
CNC(=O)CN(c1cccc(Br)c1)S(C)(=O)=O	3.4	90.0	1.81	-0.193	8.5	0.0154	0.00453	0.0267	0.0074	0.0157	0.0107
CCCNS(=O)(=O)c1ccc2c(c1)n(C)c(=O)n2C	-7.2	102.0	-0.282	-0.352	-2.9	.	.	.	.	.	.
COC(=O)c1c(C(=O)OC)c(-c2cccc(F)c2)n2c1CS(=O)(=O)C2	7.3	100.0	.	.	0.9	.	.	.	.	.	.
Cc1nn(-c2ccc(F)cc2)c(Cl)c1/C=C(/CC(=O)O)c1nc2ccccc2s1	.	98.0	.	.	5.3	.	.	.	.	.	.
CCCCOc1ccc(-c2c(C#N)c(N)nc(SCC(N)=O)c2C#N)cc1	-1.8	105.0	-6.41*	2.45	3.6	0.00736	0.00664	0.032	0.00761	0.0168*	?
CCN(CC)/C(Sc1ccccc1)=C(\C(Cl)=C(Cl)Cl)[N+](=O)[O-]	8.9	103.0	-4.92*	-0.681	-1.8	0.00503	?	?	0.00637*	?	0.0102
